{
  "source": "ChEMBL document CHEMBL4138274",
  "about": "“Multiflorumisides A-G, Dimeric Stilbene Glucosides with Rare Coupling Patterns from the Roots of Polygonum multiflorum” (J Nat Prod, 2018)",
  "key": {"RAW264.7 [1]": {"system": "RAW264.7", "experiment": "Antiinflammatory activity in mouse RAW264.7 cells assessed as inhibition of LPS-stimulated nitric oxide production at 20 uM after 48 hrs by Griess assay relative to control", "assay_type": "functional", "details": "RAW264.7, 48 h", "method_in_brief": "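RAW264.7 cells seeded at 4 × 10^4 per well, held 2 h at 37 °C in humidified 5% CO2, then exposed to LPS (200 ng/mL) plus serially diluted test compound for 48 h at 37 °C. Supernatant was mixed 1:1 with Griess reagent, incubated 15 min, and absorbance read at 540 nm as a nitrite measure.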"}, "RAW264.7 [2]": {"system": "RAW264.7", "experiment": "Cytotoxicity against LPS-stimulated mouse RAW264.7 cells assessed as effect on cell viability at 20 uM after 48 hrs by MTT assay", "assay_type": "cell-based", "details": "raw264.7, 48 h", "method_in_brief": "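Viability by MTT on RAW264.7 cells seeded at 4 × 10^4 per well and held 2 h at 37 °C in humidified 5% CO2. Cells were then treated for 48 h at 37 °C with LPS (200 ng/mL) together with serially diluted test compound.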"}},
  "data": [
    {"smiles": "OC[C@H]1O[C@@H](Oc2c(O)cc(O)cc2[C@H]2[C@H](c3ccc(O)cc3)[C@@H](c3cc(O)cc(O)c3O[C@@H]3O[C@H](CO)[C@@H](O)[C@H](O)[C@H]3O)[C@@H]2c2ccc(O)cc2)[C@H](O)[C@@H](O)[C@@H]1O", "values": [
      {"measurement": "inhibition at 20 µM", "setting": "RAW264.7 [1]", "value": 16.7, "unit": "%"},
      {"measurement": "Activity", "setting": "RAW264.7 [2]", "value": "Non-Toxic"}
    ]},
    {"smiles": "OC[C@H]1O[C@@H](Oc2c(O)cc(O)cc2[C@@H]2[C@@H](c3ccc(O)cc3)[C@H](c3ccc(O)cc3)[C@H]2c2cc(O)cc(O)c2O[C@@H]2O[C@H](CO)[C@@H](O)[C@H](O)[C@H]2O)[C@H](O)[C@@H](O)[C@@H]1O", "values": [
      {"measurement": "inhibition at 20 µM", "setting": "RAW264.7 [1]", "value": 22, "unit": "%"},
      {"measurement": "Activity", "setting": "RAW264.7 [2]", "value": "Non-Toxic"}
    ]},
    {"smiles": "C[C@@H]1C[C@H]2[C@@H]3CCC4=CC(=O)C=C[C@]4(C)[C@@]3(F)[C@@H](O)C[C@]2(C)[C@@]1(O)C(=O)CO", "note": "[DEXAMETHASONE]", "values": [
      {"measurement": "inhibition at 20 µM", "setting": "RAW264.7 [1]", "value": 60.9, "unit": "%"}
    ]},
    {"smiles": "OC[C@H]1O[C@@H](Oc2c(O)cc(O)cc2[C@H]2[C@H](c3ccc(O)cc3)[C@H](c3cc(O)cc(O)c3O[C@@H]3O[C@H](CO)[C@@H](O)[C@H](O)[C@H]3O)[C@H]2c2ccc(O)cc2)[C@H](O)[C@@H](O)[C@@H]1O", "values": [
      {"measurement": "inhibition at 20 µM", "setting": "RAW264.7 [1]", "value": 22.4, "unit": "%"},
      {"measurement": "Activity", "setting": "RAW264.7 [2]", "value": "Non-Toxic"}
    ]},
    {"smiles": "OC[C@H]1O[C@@H](Oc2c(O)cc(O)cc2[C@@H]2[C@@H](c3ccc(O)cc3)[C@@H](c3ccc(O)cc3)[C@@H]2c2cc(O)cc(O)c2O[C@@H]2O[C@H](CO)[C@@H](O)[C@H](O)[C@H]2O)[C@H](O)[C@@H](O)[C@@H]1O", "values": [
      {"measurement": "inhibition at 20 µM", "setting": "RAW264.7 [1]", "value": 16.8, "unit": "%"},
      {"measurement": "Activity", "setting": "RAW264.7 [2]", "value": "Non-Toxic"}
    ]},
    {"smiles": "OC[C@H]1O[C@@H](Oc2c(O)cc(O)cc2[C@H]2[C@H](c3ccc(O)cc3)c3c(O)cc(O)c(O[C@@H]4O[C@H](CO)[C@@H](O)[C@H](O)[C@H]4O)c3C[C@H]2c2ccc(O)cc2)[C@H](O)[C@@H](O)[C@@H]1O", "values": [
      {"measurement": "Activity", "setting": "RAW264.7 [2]", "value": "Non-Toxic"}
    ]},
    {"smiles": "OC[C@H]1O[C@@H](Oc2c(O)cc(O)cc2[C@H]2[C@@H](c3ccc(O)cc3)c3c(O)cc(O)c(O[C@@H]4O[C@H](CO)[C@@H](O)[C@H](O)[C@H]4O)c3C[C@@H]2c2ccc(O)cc2)[C@H](O)[C@@H](O)[C@@H]1O", "values": [
      {"measurement": "Activity", "setting": "RAW264.7 [2]", "value": "Non-Toxic"}
    ]},
    {"smiles": "OC[C@H]1O[C@@H](Oc2c(O)cc(O)cc2[C@@H]2[C@@H](c3ccc(O)cc3)c3c(O)cc(O)c(O[C@@H]4O[C@H](CO)[C@@H](O)[C@H](O)[C@H]4O)c3C[C@H]2c2ccc(O)cc2)[C@H](O)[C@@H](O)[C@@H]1O", "values": [
      {"measurement": "Activity", "setting": "RAW264.7 [2]", "value": "Non-Toxic"}
    ]}
  ]
}
